Measured values published in publication PMC3502072 (Molecular cancer therapeutics, 2012).
Entries after “also recorded” stand apart in the source; their conditions may differ.

Tests used:
[1] = test system: human cell lines derived from multiple tumor types; assay: CellTiter-Glo cell viability, panel of tumor cell lines; type: cell-based
[2] = test system: MM cells (RPMI-8226, NCI-H929, U266B1, MM.1S); assay: CellTiter-Glo cell viability, multiple myeloma cell lines; type: cell-based, human; details: 24 h; for Concentrations that significantly reduced MM cell viability: RPMI-8226 cells
[3] = test system: primary CD138-positive plasma cells from MM patient bone marrow biopsies; assay: Cell viability of primary MM patient plasma cells; type: cell-based, human; details: 24 h; cells from 2 patients
How it was run: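 Bone marrow aspirates from MM patients were separated on Ficoll-Paque. CD138+ plasma cells were isolated with magnetic anti-CD138 beads, and purity was checked by FACS. Cells were cultured in RPMI 1640 with 10% FBS and gentamycin at 37°C and 5% CO2, then treated with the test compound at a range of concentrations for 24 h. Viability was read by CellTiter-Glo luminescence; mean ± S.E (n=3).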

RPMI-8226 cells = assay: Apoptosis, cleaved caspase-3 flow cytometry in MM cells; type: cell-based, human; details: 16 hours
[4] = test system: H460, A172, HT29, HepG2, hFOB and MRC-5 cells; type: cell-based, human; details: 500 nM, 16 hours
PKC [5] = details: cited from earlier work
CDK9 [6] = target: CDK9 (Homo sapiens, UniProt P50750); details: cited from earlier work
CDK9 (Homo sapiens, UniProt P50750), sequence (P50750 whole entry): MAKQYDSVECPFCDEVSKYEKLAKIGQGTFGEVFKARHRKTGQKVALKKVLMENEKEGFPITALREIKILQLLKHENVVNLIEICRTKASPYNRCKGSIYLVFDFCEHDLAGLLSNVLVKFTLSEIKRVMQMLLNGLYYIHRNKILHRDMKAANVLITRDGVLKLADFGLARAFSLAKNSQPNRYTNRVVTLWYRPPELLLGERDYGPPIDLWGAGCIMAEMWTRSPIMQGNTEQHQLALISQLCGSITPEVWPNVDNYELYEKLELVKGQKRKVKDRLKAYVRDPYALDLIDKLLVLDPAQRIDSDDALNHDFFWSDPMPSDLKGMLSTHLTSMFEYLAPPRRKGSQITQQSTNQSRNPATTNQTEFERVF
CDK9 (Homo sapiens, UniProt P50750), sequence (O60563 whole entry partner): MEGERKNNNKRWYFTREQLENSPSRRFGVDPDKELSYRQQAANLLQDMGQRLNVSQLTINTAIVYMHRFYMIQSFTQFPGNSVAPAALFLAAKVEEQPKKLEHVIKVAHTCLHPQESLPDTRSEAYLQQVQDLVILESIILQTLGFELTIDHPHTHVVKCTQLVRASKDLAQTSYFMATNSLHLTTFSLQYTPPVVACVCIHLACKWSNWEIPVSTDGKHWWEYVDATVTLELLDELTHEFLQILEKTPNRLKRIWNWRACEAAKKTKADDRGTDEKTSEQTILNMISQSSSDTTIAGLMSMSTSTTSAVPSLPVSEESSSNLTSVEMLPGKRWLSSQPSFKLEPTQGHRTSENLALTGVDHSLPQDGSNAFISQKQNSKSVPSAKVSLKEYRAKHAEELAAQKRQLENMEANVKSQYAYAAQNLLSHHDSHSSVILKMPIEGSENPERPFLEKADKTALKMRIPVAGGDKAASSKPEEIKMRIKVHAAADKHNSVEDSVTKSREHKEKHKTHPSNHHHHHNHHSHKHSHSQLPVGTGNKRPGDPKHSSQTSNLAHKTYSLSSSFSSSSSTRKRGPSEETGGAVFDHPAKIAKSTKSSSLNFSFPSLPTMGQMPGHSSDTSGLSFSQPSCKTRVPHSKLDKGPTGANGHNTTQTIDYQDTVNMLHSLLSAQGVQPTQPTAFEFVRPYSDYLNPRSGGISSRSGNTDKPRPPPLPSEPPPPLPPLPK

PKC [7] = assay: Phorbol ester-induced PKC and ERK phosphorylation in MM cells; type: cell-based, human; details: MM cells stimulated with phorbol-12-myristate-13-acetate
[8] = cited from earlier work
RPMI-8226/NIH-3T3 tumors = assay: RPMI-8226-GFP/NIH-3T3 co-injection xenograft model
[9] = test system: NCI-H929 subcutaneous xenografted tumors; assay: MM subcutaneous plasmacytoma model; type: in vivo, hairless SCID mice; details: for Tumor growth delay relative to vehicle-treated controls: 5 mg/kg
[10] = Pilot toxicity study, body condition scoring; type: in vivo, mice
How it was run: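 Pilot tolerability study in a small cohort of mice. Doses were chosen from a range based on NCI DTP toxicity data. A single dose was given, and toxicity was assessed qualitatively by body condition scoring.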

[11] = Serum biochemistry and complete blood count in immunocompetent mice; type: in vivo; details: C57BL/6 mice
CDK1/cyclin B = CDK1/cyclin B (Homo sapiens, UniProt P06493); assay: HotSpot in vitro kinase assay CDK1/cyclin B; type: biochemical; details: read-out: IC50 CDK1/cyclin B
CDK1/cyclin B, sequence (P06493 whole entry): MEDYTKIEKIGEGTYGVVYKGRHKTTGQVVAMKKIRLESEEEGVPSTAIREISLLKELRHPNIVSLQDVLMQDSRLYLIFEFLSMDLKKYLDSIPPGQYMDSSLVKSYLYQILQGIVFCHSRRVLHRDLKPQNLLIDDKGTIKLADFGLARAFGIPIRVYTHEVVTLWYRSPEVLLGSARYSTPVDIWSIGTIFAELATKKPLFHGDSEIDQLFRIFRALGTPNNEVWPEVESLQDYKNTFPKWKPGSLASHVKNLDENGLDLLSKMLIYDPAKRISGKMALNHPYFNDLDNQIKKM
CDK1/cyclin B, sequence (P14635 whole entry partner): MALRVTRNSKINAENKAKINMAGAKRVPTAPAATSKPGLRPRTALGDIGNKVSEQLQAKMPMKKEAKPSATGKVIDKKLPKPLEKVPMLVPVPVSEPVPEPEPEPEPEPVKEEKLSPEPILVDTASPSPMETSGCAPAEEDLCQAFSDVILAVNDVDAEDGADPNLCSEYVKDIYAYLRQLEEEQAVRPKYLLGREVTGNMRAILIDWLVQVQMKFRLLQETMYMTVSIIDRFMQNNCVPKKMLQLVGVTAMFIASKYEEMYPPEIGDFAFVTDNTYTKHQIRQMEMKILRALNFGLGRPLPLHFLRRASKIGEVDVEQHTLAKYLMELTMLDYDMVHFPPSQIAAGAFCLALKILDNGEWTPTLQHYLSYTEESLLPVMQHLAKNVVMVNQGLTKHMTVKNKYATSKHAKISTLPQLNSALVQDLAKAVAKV

CDK4/cyclin D1 = CDK4/cyclin D1 (Homo sapiens, UniProt P11802); assay: HotSpot in vitro kinase assay CDK4/cyclin D1; type: biochemical; details: read-out: IC50 CDK4/cyclin D1
CDK4/cyclin D1, sequence (P11802 whole entry): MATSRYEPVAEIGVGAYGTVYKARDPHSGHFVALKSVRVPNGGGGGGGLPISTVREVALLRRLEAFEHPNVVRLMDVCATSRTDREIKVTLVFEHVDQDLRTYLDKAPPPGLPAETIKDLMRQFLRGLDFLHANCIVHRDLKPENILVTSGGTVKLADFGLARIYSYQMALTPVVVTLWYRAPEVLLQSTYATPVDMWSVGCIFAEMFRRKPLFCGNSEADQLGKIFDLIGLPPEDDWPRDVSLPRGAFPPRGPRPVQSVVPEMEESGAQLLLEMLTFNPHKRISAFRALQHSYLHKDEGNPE
CDK4/cyclin D1, sequence (P24385 whole entry partner): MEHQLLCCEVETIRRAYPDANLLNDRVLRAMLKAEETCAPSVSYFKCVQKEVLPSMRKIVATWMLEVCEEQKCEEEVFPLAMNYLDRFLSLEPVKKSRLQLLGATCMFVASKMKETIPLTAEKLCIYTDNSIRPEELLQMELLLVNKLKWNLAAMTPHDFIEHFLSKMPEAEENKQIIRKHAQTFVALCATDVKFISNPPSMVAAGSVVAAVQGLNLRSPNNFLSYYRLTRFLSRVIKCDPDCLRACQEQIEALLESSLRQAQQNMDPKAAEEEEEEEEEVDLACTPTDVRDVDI

CDK7/cyclin H = CDK7/cyclin H (Homo sapiens, UniProt P50613); assay: HotSpot in vitro kinase assay CDK7/cyclin H; type: biochemical; details: read-out: IC50 CDK7/cyclin H
CDK7/cyclin H, sequence (P50613 whole entry): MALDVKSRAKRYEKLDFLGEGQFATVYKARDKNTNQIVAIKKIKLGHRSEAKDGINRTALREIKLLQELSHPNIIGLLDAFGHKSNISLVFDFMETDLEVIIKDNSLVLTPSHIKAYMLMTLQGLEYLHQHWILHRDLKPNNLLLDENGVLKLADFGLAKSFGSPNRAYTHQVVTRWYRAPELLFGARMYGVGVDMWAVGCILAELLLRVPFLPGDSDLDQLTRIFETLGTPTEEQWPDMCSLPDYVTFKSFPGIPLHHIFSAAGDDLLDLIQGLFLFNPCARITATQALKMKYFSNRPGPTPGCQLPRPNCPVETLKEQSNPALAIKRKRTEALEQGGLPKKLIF
CDK7/cyclin H, sequence (P51946 whole entry partner): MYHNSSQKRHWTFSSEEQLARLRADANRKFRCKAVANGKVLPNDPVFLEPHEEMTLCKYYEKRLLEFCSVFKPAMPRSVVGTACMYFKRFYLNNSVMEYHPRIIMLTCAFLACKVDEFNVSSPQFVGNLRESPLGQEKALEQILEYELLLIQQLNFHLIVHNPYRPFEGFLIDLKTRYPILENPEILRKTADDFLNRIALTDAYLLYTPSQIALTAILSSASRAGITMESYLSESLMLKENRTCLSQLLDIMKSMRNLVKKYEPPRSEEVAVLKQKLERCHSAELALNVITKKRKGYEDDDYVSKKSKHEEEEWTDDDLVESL
CDK7/cyclin H, sequence (P51948 whole entry partner): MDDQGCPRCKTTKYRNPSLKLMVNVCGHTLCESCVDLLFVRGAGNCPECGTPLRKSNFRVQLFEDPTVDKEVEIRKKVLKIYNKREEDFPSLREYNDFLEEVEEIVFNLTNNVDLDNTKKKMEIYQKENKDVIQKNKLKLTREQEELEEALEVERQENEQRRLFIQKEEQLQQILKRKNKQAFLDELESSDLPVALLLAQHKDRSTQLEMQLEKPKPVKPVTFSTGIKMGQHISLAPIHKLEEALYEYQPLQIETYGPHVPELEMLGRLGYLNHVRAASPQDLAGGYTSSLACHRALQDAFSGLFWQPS

CDK9 [12] = assay: CDK9 signaling, Western blots in MM cells; type: cell-based, human; details: NCI-H929 cells, 2 hours
CDK7 = assay: RNA polymerase II Ser5 phosphorylation; type: cell-based, human; details: NCI-H929 cells, 2 hours
[13] = test system: cyclin D1, c-Maf, c-Myc, L-Myc; assay: Expression of MM oncogenes, Western blot and RT-PCR; type: cell-based, human; details: 250 nM
[14] = test system: NCI-H929 and CD138+ MM patient bone marrow cells; assay: Cell viability, SLM6 with bortezomib; type: cell-based, human; details: single agents
CDK9/cyclin K = CDK9/cyclin K (Homo sapiens, UniProt P50750); details: read-out: IC50 CDK9/cyclin K kinase activity
CDK9/cyclin K, sequence (P50750 whole entry): as the sequence (P50750 whole entry) above
CDK9/cyclin K, sequence (O75909 whole entry partner): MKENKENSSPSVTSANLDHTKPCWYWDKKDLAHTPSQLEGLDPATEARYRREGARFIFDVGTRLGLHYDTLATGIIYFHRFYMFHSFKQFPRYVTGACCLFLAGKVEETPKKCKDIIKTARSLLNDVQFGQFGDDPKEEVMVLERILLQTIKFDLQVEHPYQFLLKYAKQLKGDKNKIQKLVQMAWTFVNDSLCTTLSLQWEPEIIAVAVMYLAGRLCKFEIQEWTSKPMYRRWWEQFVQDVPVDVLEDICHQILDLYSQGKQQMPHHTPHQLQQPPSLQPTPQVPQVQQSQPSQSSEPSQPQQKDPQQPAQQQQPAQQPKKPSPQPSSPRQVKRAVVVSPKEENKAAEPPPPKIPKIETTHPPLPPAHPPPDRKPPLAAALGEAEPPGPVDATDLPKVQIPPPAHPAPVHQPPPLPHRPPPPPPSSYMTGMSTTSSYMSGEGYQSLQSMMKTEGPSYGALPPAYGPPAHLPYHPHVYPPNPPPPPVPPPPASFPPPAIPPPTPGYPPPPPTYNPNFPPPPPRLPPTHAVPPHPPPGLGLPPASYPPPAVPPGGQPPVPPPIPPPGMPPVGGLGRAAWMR

CDK9/cyclin T1 = CDK9/cyclin T1 (Homo sapiens, UniProt P50750); details: read-out: IC50 CDK9/cyclin T1 kinase activity
CDK9/cyclin T1, sequence (P50750 whole entry): as the sequence (P50750 whole entry) above
CDK9/cyclin T1, sequence (O60563 whole entry partner): as the sequence (O60563 whole entry partner) above

CDK2/cyclin A = CDK2/cyclin A (Homo sapiens, UniProt P24941); details: read-out: IC50 CDK2/cyclin A

NNc1c(C(N)=O)c2c(N)ncnc2n1[C@@H]1O[C@H](CO)[C@@H](O)[C@H]1O [SLM3]
Sensitivity of MM cells relative to other tumor types ([1]; MM cell lines and primary patient plasma cells vs other tumor types): 3 to 10 times
IC50 ([1]; read-out: IC50, cell viability, 24 h, breast, colon, lung, hepatocellular, glioma and one of two pancreatic cancer cell lines): > 2 µM
Effect on MM cell viability [2]: superior activity compared to other nucleoside analogs
Concentrations that significantly reduced MM cell viability [2]: less than 250 nM
IC50 ([2]; read-out: IC50, cell viability, MM cells): 0.2 to 0.4 µM
Activity on cell viability of primary plasma cells [3]: confirmed this activity
Apoptotic marker cleaved caspase-3 (RPMI-8226 cells; RPMI-8226, increasing concentrations): dose-dependent increase
Apoptosis (active caspase-3 positive cells) [4]: negligible levels of apoptosis
Activity against PKC in vitro (PKC [5]): modest activity
Activity against CDK9 in vitro (CDK9 [6]): modest activity

NC(=O)c1cn([C@@H]2O[C@H](CO)[C@@H](O)[C@H]2O)c2ncnc(N)c12 [sangivamycin, reference compound]
Concentrations that significantly reduced MM cell viability [2]: less than 250 nM
MM cell apoptosis (cleaved caspase-3 positive cells) (RPMI-8226 cells; RPMI-8226, 500 nM): 60-80%
Phorbol ester-induced PKC or ERK phosphorylation (PKC [7]): significantly reduced phosphorylation of both kinases
Activity against PKC (PKC [5]): known to inhibit PKC
Safety in humans, phase I trial [8]: demonstrated the safety of this compound in humans

CN1CC[C@H](c2c(O)cc(O)c3c(=O)cc(-c4ccccc4Cl)oc23)[C@H](O)C1 [flavopiridol, reference compound]
Effect on MM cell viability [2]: able to reduce the viability of MM cells
Anti-MM activity in vivo (RPMI-8226/NIH-3T3 tumors; 5.0 mg/kg, weekly i.p.): no anti-MM activity

CC[C@H](CO)Nc1nc(NCc2ccccc2)c2ncn(C(C)C)c2n1 [roscovitine]
Effect on MM cell viability [2]: relatively insensitive

N=C(N)c1cn(C2OC(CO)C(O)C2O)c2ncnc(N)c12 (stereo not drawn) [SLM7]
Concentrations that significantly reduced MM cell viability [2]: less than 250 nM
Tumor growth delay relative to vehicle-treated controls ([9]; weekly i.p.): 7 days
Toxicity by body condition scoring ([10]; single dose of 5 mg/kg): no overt toxicity

O=C1NC(=NCc2cccs2)S/C1=C\c1ccc2ncccc2c1 [RO3306]
Effect on MM cell viability [2]: relatively insensitive

Nc1nc(Cl)nc2c1ncn2[C@H]1C[C@H](O)[C@@H](CO)O1 [cladribine]
Effect on MM cell viability [2]: relatively insensitive

O=c1[nH]cc(F)c(=O)[nH]1 [5′-fluorouracil]
Effect on MM cell viability [2]: relatively insensitive

N/N=C(\N)c1cn(C2OC(CO)C(O)C2O)c2ncnc(N)c12 (stereo not drawn) [SLM6]
Effect on MM cell viability [2]: able to reduce the viability of MM cells
Concentrations that significantly reduced MM cell viability [2]: less than 250 nM
Apoptotic markers in tumors (immunohistochemistry) ([9]; 1 mg/kg i.p., 48 hours): regions of intense cleaved caspase-3 and cleaved caspase-8 immunostaining
Duration of sustained anti-tumor activity ([9]; 1 mg/kg i.p., single dose on day 1): 5 weeks
Toxicity by body condition scoring ([10]; single dose of 1 mg/kg): no overt toxicity
Effects on normal hematopoiesis, complete blood count with differential [11]: no effects on normal hematopoiesis in vivo other than modest thrombocytopenia
Systemic toxicity by serum biochemistry [11]: no signs of systemic toxicity
IC50 (CDK1/cyclin B): < 0.3 µM
IC50 (CDK4/cyclin D1): > 10 µM
IC50 (CDK7/cyclin H): > 10 µM
Phorbol ester-induced PKC or ERK phosphorylation (PKC [7]): no effect
Lowest concentration inhibiting phosphorylation of RNA polymerase II at Ser2 (CDK9 [12]): 250 nM
Phosphorylation of CDK9 at Thr186 (CDK9 [12]): inhibited phosphorylation of CDK9 at Thr186
Phosphorylation of RNA polymerase II at Ser5 (CDK7): no effect
c-Myc and cyclin D1 mRNA transcripts (RT-PCR) ([13]; 6 hours, RPMI-8226 and U266B1 cells): decreased c-Myc and cyclin D1 mRNA transcripts
Oncogene protein expression (Western blot) ([13]; time course, U266B1, RPMI-8226, NCI-H929 cells): repressed the expression of cyclin D1 in U266B1 cells and c-Maf expression in RPMI-8226 cells; also recorded: repressed c-Myc protein levels in RPMI-8226 and NCI-H929 cells, and suppressed L-Myc expression in U266B1 cells
Sensitivity of MM cell lines and primary patient plasma cells to single agent [14]: sensitive
IC50 (CDK9/cyclin K): 0.28 µM
IC50 (CDK9/cyclin T1): 0.133 µM
IC50 (CDK2/cyclin A): < 0.3 µM
Size of MM tumors relative to vehicle-treated controls (RPMI-8226/NIH-3T3 tumors; 0.5 mg/kg, weekly i.p.): significantly reduced the size of MM tumors
Time to evident anti-MM effects after first treatment (RPMI-8226/NIH-3T3 tumors; 0.5 mg/kg, weekly i.p.): ≤ 7 days
Mouse body weight or body condition scoring (RPMI-8226/NIH-3T3 tumors; repeated dosing, 0.5 mg/kg weekly i.p.): no effect

Nc1ccn([C@@H]2O[C@H](CO)[C@@H](O)C2(F)F)c(=O)n1 [gemcitabine]
Effect on MM cell viability [2]: relatively insensitive

[Cl-].[Li+] [LiCl, lithium chloride]
Effect on MM cell viability [2]: neither LiCl nor purvalanol A reduced MM cell viability; also recorded: relatively insensitive

CC(C)C[C@H](NC(=O)[C@H](Cc1ccccc1)NC(=O)c1cnccn1)B(O)O [bortezomib, reference compound]
Sensitivity of MM cell lines and primary patient plasma cells to single agent [14]: sensitive

Cl.NNc1c(C(N)=O)c2c(N)ncnc2n1C1OC(CO)C(O)C1O (stereo not drawn) [SLM3 HCl]
Effect on the growth of MM tumors ([9]; 25 mg/kg, weekly i.p.): no effect
Toxicity by body condition scoring ([10]; single dose of 25 mg/kg): no overt toxicity

CC(C)[C@H](CO)Nc1nc(Nc2cccc(Cl)c2)c2ncn(C(C)C)c2n1 [purvalanol A]
Effect on MM cell viability [2]: neither LiCl nor purvalanol A reduced MM cell viability; also recorded: relatively insensitive

N/C(=N\O)c1cn(C2OC(CO)C(O)C2O)c2ncnc(N)c12 (stereo not drawn) [SLM5]
Concentrations that significantly reduced MM cell viability [2]: less than 250 nM
Tumor growth delay relative to vehicle-treated controls ([9]; weekly i.p.): 7 days
Toxicity by body condition scoring ([10]; single dose of 5 mg/kg): no overt toxicity

O=C1Cc2c([nH]c3ccc([N+](=O)[O-])cc23)-c2ccccc2N1 [alsterpaullone]
Effect on MM cell viability [2]: micromolar concentrations of alsterpaullone) were able to reduce the viability of MM cells
